Source: ChEMBL document CHEMBL1145996 (J Med Chem, 2003)
The source made the active and inactive calls. The calls are words filed in the database; no cut-off is given here.

Key:
Type in all cases: functional, organism-based
Leishmania donovani [1] = assay: Antileishmanial activity of compound against leishmania donovani was determined in luciferase assay; Not active
Plasmodium falciparum [2] = assay: In vitro antimalarial activity against chloroquine-sensitive Plasmodium falciparum D6 Sierra Leone
Plasmodium falciparum [3] = assay: In vitro antimalarial activity against chloroquine-resistant Plasmodium falciparum W2 Indochina
Method in brief: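 Asynchronous P. falciparum cultures (2% hematocrit, 2% parasitemia) given compound dilutions in DMSO or RPMI-1640, incubated 48 h at 37°C under 90% N2/5% CO2/5% O2 in humidified chamber. Growth read as parasite lactate dehydrogenase activity with Malstat reagent. At least six concentrations, each in duplicate; medium and RBC controls on each plate.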

Leishmania donovani [4] = assay: Antileishmanial activity of compound against leishmania donovani was determined in luciferase assay
Method in brief: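 Transgenic Leishmania donovani promastigotes expressing firefly luciferase, 2×10^6 cell/mL, exposed to compound dilutions in 96-well plates at 26°C for 72 h; growth read by luciferase luminescence (Steady Glo). At least six concentrations, each in duplicate; mean values used for growth inhibition curves and IC50. Pentamidine and amphotericin B as standards.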

Row | SMILES | NA (Leishmania donovani [1]) | IC50 (Plasmodium falciparum [2]) | IC50 (Plasmodium falciparum [3]) | IC50 (Leishmania donovani [4])
1 | C[C@@H]1CC[C@H]2[C@@H](C)C(=O)O[C@@H]3O[C@@]4(C)CC[C@@H]1[C@]32O4 | inactive | – | – | –
2 | C[C@@H]1CC[C@H]2[C@@H](CCCc3ccccc3)C(=O)O[C@@H]3O[C@@]4(C)CCC1[C@]32OO4 (some centres undefined) | – | 4.7 nM | 1.3 nM | 11.6 µM
3 | C[C@@H]1CC[C@H]2[C@@H](CCCc3ccc(C(F)(F)F)cc3)CO[C@@H]3O[C@@]4(C)CC[C@@H]1[C@]32O4 | inactive | – | – | –
4 | CC1(C)OO[C@]23CCCC[C@H]2[C@@H](CC(=O)O)C(=O)O[C@@H]3O1 | inactive | – | – | –
5 | C[C@@H]1CC[C@H]2[C@H](CCCc3ccccc3)C(=O)O[C@@H]3O[C@@]4(C)CCC1[C@]32OO4 (some centres undefined) | – | 10.4 nM | 3.4 nM | 45.3 µM
6 | C[C@@H]1CC[C@H]2[C@@H](CCCc3cccc(Cl)c3)CO[C@@H]3O[C@@]4(C)CC[C@@H]1[C@]32O4 | inactive | – | – | –
7 | C[C@@H]1CC[C@H]2[C@H](CCCc3cc(C(F)(F)F)cc(C(F)(F)F)c3)C(=O)O[C@@H]3O[C@@]4(C)CC[C@@H]1[C@]32OO4 | inactive | 12.6 nM | 8.2 nM | –
8 | C[C@@H]1CC[C@H]2[C@@H](C)C(=O)O[C@@H]3OC(C)(C)OO[C@@]32C1 | inactive | – | – | –
9 | C[C@@H]1CC[C@H]2[C@@H](CCCc3cc(C(F)(F)F)cc(C(F)(F)F)c3)C(=O)O[C@@H]3O[C@@]4(C)CC[C@@H]1[C@]32OO4 | – | 18.8 nM | 16 nM | 14.4 µM
10 | C[C@@H]1CC[C@H]2[C@@H](CCCc3ccc(N(C)C)cc3)CO[C@@H]3O[C@@]4(C)CC[C@@H]1[C@]32OO4 | – | 16.5 nM | 14.3 nM | 36 µM
11 | C[C@@H]1CC[C@H]2[C@@H](CCCc3cc(F)cc(F)c3)C(=O)O[C@@H]3O[C@@]4(C)CCC1[C@]32OO4 (some centres undefined) | – | – | – | 49.7 µM
12 | OC(c1cc(C(F)(F)F)nc2c(C(F)(F)F)cccc12)C1CCCCN1 (centres undefined) [MEFLOQUINE] | – | 170 nM | 195 nM | –
13 | CC(C)CCC[C@H]1C(=O)O[C@@H]2O[C@@]3(C)CCC4[C@H](C)CC[C@@H]1[C@]42OO3 (some centres undefined) | – | – | – | 8.5 µM
14 | CCCC[C@H]1C(=O)O[C@@H]2O[C@@]3(CC)CCC4[C@H](C)CC[C@@H]1[C@]42OO3 (some centres undefined) | – | – | – | 35.5 µM
15 | C[C@@H]1CC[C@H]2[C@@H](CCCc3ccc(N(C)C)cc3)C(=O)O[C@@H]3O[C@@]4(C)CCC1[C@]32OO4 (some centres undefined) | – | 27.8 nM | 11.3 nM | 1.9 µM
16 | C[C@@H]1CC[C@H]2CC(=O)N(CCc3ccccc3)[C@@H]3O[C@@]4(C)CC[C@@H]1[C@@]23OO4 | – | – | – | 32.3 µM
17 | CCC[C@@]12CC[C@H]3[C@H](C)CC[C@H]4CCO[C@H](O1)[C@]43OO2 | – | – | – | 70.8 µM
18 | C[C@@H]1CC[C@H]2[C@@H](CCCc3cc(C(F)(F)F)cc(C(F)(F)F)c3)CO[C@@H]3O[C@@]4(C)CC[C@@H]1[C@]32OO4 | – | – | – | 0.3 µM
19 | C[C@@H]1CC[C@H]2[C@@H](CCCc3ccc(S(C)(=O)=O)cc3)C(=O)O[C@@H]3O[C@@]4(C)CC[C@@H]1[C@]32O4 | inactive | – | – | –
20 | C[C@@H]1CC[C@H]2[C@@H](CCCc3ccc(O)cc3)C(=O)O[C@@H]3O[C@@]4(C)CC[C@@H]1[C@]32OO4 | – | 7.9 nM | 4.7 nM | 44.7 µM
21 | C[C@@H]1CC[C@H]2CC(O)O[C@@H]3O[C@@]4(C)CC[C@@H]1[C@@]23OO4 (some centres undefined) | – | – | – | 44.4 µM
22 | C[C@@H]1CC[C@H]2[C@@H](CCCc3cc(C(F)(F)F)cc(C(F)(F)F)c3)C(=O)O[C@@H]3O[C@@]4(C)CC[C@@H]1[C@]32O4 | inactive | – | – | –
23 | CC(C)CN1C(=O)C[C@@H]2CC[C@@H](C)[C@@H]3CC[C@@]4(C)OO[C@@]23[C@H]1O4 | – | – | – | 186 µM
24 | C[C@@H]1CC[C@H]2[C@@H](CCCc3ccc(C(F)(F)F)cc3)C(O)O[C@@H]3O[C@@]4(C)CC[C@@H]1[C@]32OO4 (some centres undefined) | – | – | – | 2.9 µM

Row | SMILES | NA (Leishmania donovani [1]) | IC50 (Plasmodium falciparum [2]) | IC50 (Plasmodium falciparum [3]) | IC50 (Leishmania donovani [4])
25 | C[C@@H]1CC[C@H]2[C@@H](CCCc3ccc(Cl)c(Cl)c3)CO[C@@H]3O[C@@]4(C)CC[C@@H]1[C@]32OO4 | – | – | – | 2.3 µM
26 | C[C@@H]1CC[C@H]2[C@H](CCCc3ccc(N(C)C)cc3)C(=O)O[C@@H]3O[C@@]4(C)CCC1[C@]32OO4 (some centres undefined) | – | – | – | 88.3 µM
27 | C[C@@H]1CC[C@H]2CC(=O)N(CC(=O)OC(C)(C)C)[C@@H]3O[C@@]4(C)CC[C@@H]1[C@@]23OO4 | – | – | – | 27.5 µM
28 | C[C@@H]1CC[C@H]2[C@@H](CCCc3cccc(F)c3)C(=O)O[C@@H]3O[C@@]4(C)CCC1[C@]32OO4 (some centres undefined) | – | – | – | 3.7 µM
29 | CCCC[C@@]12CCC3[C@H](C)CC[C@H]4CC(=O)O[C@H](O1)[C@@]34OO2 (some centres undefined) | – | – | – | 258 µM
30 | C[C@@H]1CC[C@H]2CC(=O)O[C@@H]3O[C@@]4(C)CCC1[C@@]23OO4 (some centres undefined) | – | – | – | 242 µM
31 | C[C@@H]1CC[C@H]2CC(=O)N(Cc3ccccc3)[C@@H]3O[C@@]4(C)CC[C@@H]1[C@@]23OO4 | – | – | – | 56 µM
32 | C[C@@H]1CC[C@H]2[C@@H](C)CO[C@@H]3OC4(C)CC[C@@H]1[C@]32OO4 (single isomer, unassigned) [DEOXOARTEMISININ] | – | – | – | 46.6 µM
33 | CCCC[C@@]12CC[C@H]3[C@H](C)CC[C@H]4CCO[C@H](O1)[C@]43OO2 | – | – | – | 152 µM
34 | C[C@@H]1[C@H](O)[C@@H](C)/C=C/C=C/C=C/C=C/C=C/C=C/C=C/[C@H](O[C@@H]2O[C@H](C)[C@@H](O)[C@H](N)[C@@H]2O)C[C@@H]2O[C@](O)(C[C@@H](O)C[C@@H](O)[C@H](O)CC[C@@H](O)C[C@@H](O)CC(=O)O[C@H]1C)C[C@H](O)[C@H]2C(=O)O [AMPHOTERICIN B] | – | – | – | 0.01 µM
35 | C[C@@H]1CC[C@H]2[C@@H](CCCc3cc(C(F)(F)F)cc(C(F)(F)F)c3)C(O)O[C@@H]3O[C@@]4(C)CC[C@@H]1[C@]32OO4 (some centres undefined) | inactive | – | – | –
36 | C[C@@H]1CC[C@H]2[C@@H](CCCc3ccc(Cl)cc3)C(=O)O[C@@H]3O[C@@]4(C)CCC1[C@]32OO4 (some centres undefined) | – | – | – | 11.9 µM
37 | C[C@@H]1CC[C@H]2[C@@H](CCCc3cccc(Cl)c3)C(O)O[C@@H]3O[C@@]4(C)CC[C@@H]1[C@]32OO4 (some centres undefined) | – | – | – | 16.6 µM
38 | CCC[C@H]1C(=O)O[C@@H]2O[C@@]3(C)CCC4[C@H](C)CC[C@@H]1[C@]42OO3 (some centres undefined) | – | – | – | 16.8 µM
39 | CSc1ccc(CCC[C@H]2C(=O)O[C@@H]3O[C@@]4(C)CCC5[C@H](C)CC[C@@H]2[C@]53OO4)cc1 (some centres undefined) | – | 43.9 nM | 50.8 nM | 1.4 µM
40 | C[C@@H]1CC[C@H]2[C@@H](CCCc3ccc(S(C)(=O)=O)cc3)C(=O)O[C@@H]3O[C@@]4(C)CCC1[C@]32OO4 (some centres undefined) | – | 30.1 nM | 20 nM | 53.8 µM
41 | COc1ccc(CCC[C@H]2CO[C@@H]3O[C@@]4(C)CC[C@H]5[C@H](C)CC[C@@H]2[C@@]35OO4)cc1 | – | – | – | 17.4 µM
42 | C[C@@H]1CC[C@H]2C(C)(C)C(=O)O[C@@H]3O[C@@]4(C)CCC1[C@]32OO4 (some centres undefined) | – | – | – | 101 µM
43 | C[C@@H]1CC[C@H]2[C@@H](CCCc3cccc(Cl)c3)CO[C@@H]3O[C@@]4(C)CC[C@@H]1[C@]32OO4 | – | – | – | 3.7 µM
44 | CCCC[C@H]1C(=O)O[C@@H]2O[C@@]3(C)CCC4[C@H](C)CC[C@@H]1[C@]42OO3 (some centres undefined) | – | – | – | 12.3 µM
45 | C=CC[C@H]1C(=O)O[C@@H]2O[C@@]3(C)CCC4[C@H](C)CC[C@@H]1[C@]42OO3 (some centres undefined) | – | – | – | 17.8 µM
46 | CC[C@H]1C(=O)O[C@@H]2O[C@@]3(C)CCC4[C@H](C)CC[C@@H]1[C@]42OO3 (some centres undefined) | – | – | – | 60.7 µM
47 | C[C@@H]1CC[C@H]2[C@@H](CCCc3ccc(Cl)cc3)CO[C@@H]3O[C@@]4(C)CC[C@@H]1[C@]32OO4 | – | – | – | 4.9 µM
48 | C[C@@H]1CC[C@H]2[C@@H](CCC#N)C(=O)O[C@@H]3O[C@@]4(C)CCC1[C@]32OO4 (some centres undefined) | – | 14.9 nM | 14.9 nM | 38.9 µM
